The record followed here is ChEMBL document CHEMBL1136016, “Synthesis, biological activity, and molecular modeling investigation of new pyrazolo[4,3-e]-1,2,4-triazolo[1,5-c]pyrimidine derivatives as human A(3) adenosine receptor antagonists” (J Med Chem, 2002).

In assay [1] the target is T1, Adenosine receptor A2a (Homo sapiens, UniProt P29274). The assay can be described thus: Displacement of [3H]SCH-58261 from human Adenosine A2A receptor expressed in CHO cells. In kind it is cell-based. The procedure, abridged: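 Membranes from CHO cells expressing the human receptor (50 µg protein) with [3H]SCH58261 and six to eight competitor concentrations. Incubated 60 min at 25 °C. Nonspecific binding was set with NECA.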
T1 sequence (P29274 whole entry): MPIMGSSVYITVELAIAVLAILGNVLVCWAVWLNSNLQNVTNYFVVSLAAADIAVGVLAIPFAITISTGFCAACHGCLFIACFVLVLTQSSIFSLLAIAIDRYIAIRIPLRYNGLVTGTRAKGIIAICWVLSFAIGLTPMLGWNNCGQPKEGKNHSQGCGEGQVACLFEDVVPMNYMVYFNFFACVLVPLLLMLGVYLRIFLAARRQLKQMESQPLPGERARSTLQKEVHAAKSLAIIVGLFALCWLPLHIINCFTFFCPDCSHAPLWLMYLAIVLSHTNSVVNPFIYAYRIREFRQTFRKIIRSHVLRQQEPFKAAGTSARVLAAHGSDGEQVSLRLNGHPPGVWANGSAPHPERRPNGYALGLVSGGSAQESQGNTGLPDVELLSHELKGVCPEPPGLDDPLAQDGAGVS
In general terms: Loss of bound radioactivity is the signal in a displacement assay; it reports binding, not function.

Assay [2] has as its target Adenosine receptors; A2b & A3 (Homo sapiens) (UniProt P29275+P0DMS8). Kind of assay: Selectivity ratio (h2B/hA3). The assay is classed as protein assay.
Assay [3] deals with Adenosine receptors; A1 & A3 (Homo sapiens) (UniProt P30542+P0DMS8). The assay can be described thus: Selectivity ratio (hA1/hA3). In kind it is protein assay.
Assay [4] deals with T2, Adenosine receptor A1 (Homo sapiens, UniProt P30542).
T2 sequence (P30542 whole entry): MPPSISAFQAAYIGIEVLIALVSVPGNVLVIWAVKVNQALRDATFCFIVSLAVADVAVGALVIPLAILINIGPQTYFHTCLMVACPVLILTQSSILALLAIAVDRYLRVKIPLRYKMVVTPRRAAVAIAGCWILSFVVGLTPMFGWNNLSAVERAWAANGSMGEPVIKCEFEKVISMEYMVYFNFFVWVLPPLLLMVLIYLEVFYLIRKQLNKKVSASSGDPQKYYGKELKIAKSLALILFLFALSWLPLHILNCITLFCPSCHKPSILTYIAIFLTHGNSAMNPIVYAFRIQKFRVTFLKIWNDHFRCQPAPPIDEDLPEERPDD
Kind of assay: Displacement of [3H]DPCPX from human Adenosine A1 receptor expressed in CHO cells. The assay is classed as cell-based. The method, boiled down: (§1)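 Human recombinant A1 receptor in CHO cell membranes, resuspended in 50 mM Tris HCl pH 7.4. Displacement run 120 min at 25 °C with 1 nM [3H]DPCPX, 50 µg protein per assay, and at least six to eight test concentrations. Nonspecific binding defined with CHA. Bound and free separated on glass-fiber filters; filter radioactivity counted. n = 3-6.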

Assay [5] addresses T3, Adenosine receptor A2b (Homo sapiens, UniProt P29275).
T3 sequence (P29275 whole entry): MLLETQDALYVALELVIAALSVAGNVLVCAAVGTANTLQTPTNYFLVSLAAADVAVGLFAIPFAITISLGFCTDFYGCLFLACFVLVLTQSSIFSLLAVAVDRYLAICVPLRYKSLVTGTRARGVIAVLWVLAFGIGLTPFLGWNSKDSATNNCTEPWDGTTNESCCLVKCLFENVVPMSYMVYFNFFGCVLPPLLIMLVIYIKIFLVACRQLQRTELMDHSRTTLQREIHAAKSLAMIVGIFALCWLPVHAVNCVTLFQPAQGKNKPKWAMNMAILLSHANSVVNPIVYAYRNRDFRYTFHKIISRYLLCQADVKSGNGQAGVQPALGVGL
The assay can be described thus: Displacement of [3H]DPCPX from human Adenosine A2B receptor expressed in HEK293 cells (95% confidence limits). The assay is classed as cell-based. The method, boiled down:
(§2)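 HEK-293 membranes expressing the human receptor were incubated 60 min at 25 °C. Six to eight test concentrations were used. Nonspecific binding was set with NECA. n = 3-6.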

For assay [6], the target named is T4, Adenosine receptor A3 (Homo sapiens, UniProt P0DMS8).
T4 sequence (P0DMS8 whole entry): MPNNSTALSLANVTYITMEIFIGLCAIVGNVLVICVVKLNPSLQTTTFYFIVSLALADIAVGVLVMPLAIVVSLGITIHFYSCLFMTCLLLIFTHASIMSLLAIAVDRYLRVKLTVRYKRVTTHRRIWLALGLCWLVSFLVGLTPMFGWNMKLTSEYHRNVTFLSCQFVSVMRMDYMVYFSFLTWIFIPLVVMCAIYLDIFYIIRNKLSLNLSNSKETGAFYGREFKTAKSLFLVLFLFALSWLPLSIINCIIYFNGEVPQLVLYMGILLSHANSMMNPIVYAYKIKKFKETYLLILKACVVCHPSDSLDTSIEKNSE
Kind of assay: biochemical.

Assay [7] concerns the target T3, Adenosine receptor A2b. The assay can be described thus: Displacement of [3H]DPCPX binding at human Adenosine A2B receptor expressed in HEK293 cells. In kind it is cell-based. The method, boiled down: (§3)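 Membranes from HEK-293 cells with human recombinant A2B receptor. Incubation 60 min at 25 °C in 50 mM Tris HCl, 10 mM MgCl2, 1 mM EDTA, 0.1 mM benzamidine, pH 7.4, with 2 IU/mL adenosine deaminase and 40 nM [3H]DPCPX. At least six to eight test concentrations. Nonspecific binding defined with NECA. n = 3-6.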

In assay [8] the target is T4, Adenosine receptor A3. Kind of assay: Displacement of […] from human Adenosine A3 receptor expressed in CHO cells. In kind it is cell-based. The procedure, abridged:
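Membranes of CHO cells stably expressing human A3 receptor (50 µg protein/assay), incubated in duplicate with 1 nM [3H]MRE3008-F20 in 50 mM Tris HCl, 10 mM MgCl2 (pH 7.4) and six to eight ligand concentrations, 120 min at 4 °C. Nonspecific binding was set with 1 µM MRE3008-F20. Separation was by GF/B filtration and scintillation counting; n = 3-6.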

For assay [9], the target named is T1, Adenosine receptor A2a. The assay can be described thus: Displacement of [3H]SCH-58261 from human Adenosine A2A receptor expressed in HEK293 cells; range 36-70. The assay is classed as cell-based.
The target in assay [10] is T3, Adenosine receptor A2b. Kind of assay: Displacement of [3H]-DPCPX from human Adenosine A2B receptor expressed in HEK293 cells; range 107-172. In kind it is cell-based. The method, boiled down:
as §2

Assay [11] concerns the target T2, Adenosine receptor A1. Kind of assay: Displacement of [3H]DPCPX from human Adenosine A1 receptor expressed in CHO cells; range 253-401. The assay is classed as cell-based. The procedure, abridged: as §1
For assay [12], the target named is T4, Adenosine receptor A3. The assay can be described thus: biochemical. The source holds these as a separate data set.
Assay [13] deals with T1, Adenosine receptor A2a. The assay can be described thus: Displacement of [3H]SCH-58261 from human Adenosine A2A receptor expressed in HEK293 cells; […]. In kind it is cell-based.
Assay [14] deals with T4, Adenosine receptor A3. Kind of assay: Displacement of [3H]MRE3008-F20 binding at human Adenosine A3 receptor expressed in HEK cells; range 0.82-1.02. The assay is classed as cell-based, HEK293.
Assay [15] deals with T2, Adenosine receptor A1. The assay can be described thus: Displacement of [3H]DPCPX from human Adenosine A1 receptor expressed in CHO cells; range 222-400. The assay is classed as cell-based. The method, boiled down:
as §1

Assay [16] concerns the target T3, Adenosine receptor A2b. Kind of assay: Displacement of [3H]DPCPX from human Adenosine A2B receptor expressed in HEK293 cells; range 88-165. In kind it is cell-based. The procedure, abridged:
as §3

In assay [17] the target is T4, Adenosine receptor A3. Kind of assay: Displacement of [3H]MRE3008-F20 from human Adenosine A3 receptor expressed in HEK cells; range 19-34. The assay is classed as cell-based, HEK293.
Assay [18] has as its target T4, Adenosine receptor A3. Kind of assay: Inhibition of IB-MECA agonist-mediated cAMP production in CHO cell membranes expressing human Adenosine A3 receptor; range 130-279. In kind it is functional, cell-based. (cAMP levels reflect the balance of adenylyl cyclase and phosphodiesterase activity.)
In assay [19] the target is T1, Adenosine receptor A2a. Kind of assay: Displacement of [3H]SCH-58261 from human Adenosine A2A receptor expressed in HEK293 cells. In kind it is cell-based.
Assay [20] concerns the target T2, Adenosine receptor A1. The assay can be described thus: Displacement of [3H]DPCPX from human Adenosine A1 receptor expressed in CHO cells; range 436-810. The assay is classed as cell-based. The procedure, abridged:
as §1

Regarding `CCn1cc2c(nc(NC(=O)Cc3ccccc3)n3nc(-c4ccco4)nc23)n1`, the Ki came out at 335 nM in assay [1], 714 nM in assay [4], 161 nM in [5] and 1.03 nM in assay [6]. Further, the Ratio in [2] turned out to be 156; in assay [3], 693.
Consider `CCCCn1cc2c(nc(NC(=O)Nc3ccc([N+](=O)[O-])cc3)n3nc(-c4ccco4)nc23)n1`, for which the Ki in [1] was 503 nM; in assay [4] it was 584 nM; in assay [7] it was 52 nM; in assay [8] it was 0.55 nM. Besides, the figures for the Ratio in assay [2] and in [3] were 96 and 1060, respectively.
As for `Cn1cc2c(nc(NC(=O)Nc3cccc(Cl)c3)n3nc(-c4ccco4)nc23)n1`, the Ratio turned out to be 512 in [2] and 875 in assay [3].
Consider `O=C(Nc1cccc(Cl)c1)Nc1nc2ccc(Cl)cc2c2nc(-c3ccco3)nn12`, for which the Ratio in assay [2] is 157; in [3], 54.
For `CCn1cc2c(nc(NC(=O)Nc3ccc(OC)cc3)n3nc(-c4ccco4)nc23)n1`, the Ratio in assay [2] is 408; in assay [3] it was 1710.
Take `CCCCn1cc2c(nc(NC(=O)Nc3ccc(F)cc3)n3nc(-c4ccco4)nc23)n1`: the results for the Ratio in assay [2] and in assay [3] were 170 and 398, respectively. Moreover, the Ki in assay [9] worked out at 50 nM; in [10] it was 136 nM; in assay [11], 318 nM; in assay [12], 0.8 nM.
For `CCCCn1cc2c(nc(NC(=O)Nc3ccc(Br)cc3)n3nc(-c4ccco4)nc23)n1`, the Ki in assay [13] worked out at 66 nM; in assay [14], 0.91 nM; in [15] it was 300 nM; in assay [16], 121 nM. The Ratio in assay [2] was determined as 133; in [3], 330.
On to `COc1ccc(NC(=O)Nc2nc3nn(C)cc3c3nc(-c4ccco4)nn23)cc1`, for which the results for the Ratio in assay [2] and in [3] were 1300 and 5480, respectively.
Regarding `Cn1cc2c(nc(NC(=O)Nc3ccc(S(=O)(=O)O)cc3)n3nc(-c4ccco4)nc23)n1`, the Ratio in assay [2] and in [3] was over 400 throughout. In addition, the Ki in assay [7] was over 10000 nM; in assay [17], 25 nM; in assay [19], 594 nM; in assay [20], over 10000 nM. The compound further registered an IC50 in assay [18] of 190 nM.

As usually defined, the Ki is a measure of affinity in units of concentration, obtained from inhibition or displacement. One may read the IC50 as the point on the concentration scale where inhibition reaches its midpoint. Lower therefore signals inhibition by little substance.
